Data set [1] concerns the target T1, Estrogen receptor (Homo sapiens) (UniProt P03372).
T1 sequence (whole entry): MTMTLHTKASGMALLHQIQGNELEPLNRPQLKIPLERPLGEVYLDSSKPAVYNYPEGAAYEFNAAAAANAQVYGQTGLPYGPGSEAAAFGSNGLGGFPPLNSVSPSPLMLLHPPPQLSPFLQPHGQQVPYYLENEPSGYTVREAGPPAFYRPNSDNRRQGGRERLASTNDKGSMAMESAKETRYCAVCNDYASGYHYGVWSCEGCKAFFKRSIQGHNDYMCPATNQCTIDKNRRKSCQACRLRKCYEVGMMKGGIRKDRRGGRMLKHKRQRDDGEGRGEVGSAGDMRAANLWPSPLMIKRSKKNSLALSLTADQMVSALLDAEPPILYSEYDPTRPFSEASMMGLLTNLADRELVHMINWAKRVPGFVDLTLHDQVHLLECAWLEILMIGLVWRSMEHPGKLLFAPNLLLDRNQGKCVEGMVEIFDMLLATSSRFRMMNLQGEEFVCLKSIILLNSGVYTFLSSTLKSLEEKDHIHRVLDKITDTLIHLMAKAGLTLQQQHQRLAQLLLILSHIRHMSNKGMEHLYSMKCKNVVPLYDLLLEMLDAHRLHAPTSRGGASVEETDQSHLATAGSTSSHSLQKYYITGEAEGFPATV
The experiment in a line: Binding affinity to recombinant human GFP-fused ERalpha LBD (301 to 553 residues) expressed in Escherichia coli BL21(DE3) in presence of ERalpha inhibitor 4-hydroxytamoxifen by ITC. The procedure, abridged:
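ITC at 25 °C. 50 μM peptide injected in 2 μL steps into 5 μM ERα LBD in 50 mM Tris pH 8.0, 150 mM NaCl, 1 mM TCEP containing 0.1 mM 4-hydroxytamoxifen instead of estradiol. Isotherm fitted.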

In data set [2] the target is T2, Vitamin D3 receptor (Homo sapiens, UniProt P11473).
T2 sequence (P11473 whole entry): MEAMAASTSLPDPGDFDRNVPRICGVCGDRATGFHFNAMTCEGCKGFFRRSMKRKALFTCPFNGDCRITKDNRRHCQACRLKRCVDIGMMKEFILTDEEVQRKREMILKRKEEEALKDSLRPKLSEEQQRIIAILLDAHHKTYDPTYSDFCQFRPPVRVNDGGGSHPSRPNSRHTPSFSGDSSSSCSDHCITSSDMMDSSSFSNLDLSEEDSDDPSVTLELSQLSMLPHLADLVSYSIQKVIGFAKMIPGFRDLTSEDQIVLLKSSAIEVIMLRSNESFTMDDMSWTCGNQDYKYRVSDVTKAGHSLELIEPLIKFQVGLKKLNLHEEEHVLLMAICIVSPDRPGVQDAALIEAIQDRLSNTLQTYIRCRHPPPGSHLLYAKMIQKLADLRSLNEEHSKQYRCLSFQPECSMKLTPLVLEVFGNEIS
The data set is described as follows: Binding affinity to recombinant human GST-tagged VDR LBD (156 to 453 residues) expressed in Echerichia coli BL21 star (DE3) after 40 mins in presence of vitamin D3 by fluorescence polarization assay. The procedure, abridged:
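GST-VDR LBD titrated into 10 nM final FITC-labelled peptide in 20 mM Tris-HCl pH 8.0, 150 mM NaCl, 5% glycerol, 1 mM TCEP containing 10 μM vitamin D3. 40 min dark incubation, polarization at 298 K (ex 480/em 535 nm). KD by nonlinear regression.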

Data set [3] can be described thus: Drug uptake in human MCF7 cells assessed per million cells at 5 uM after 3 hrs by FACS analysis. Type of data set: ADME, cell-based. Particulars: mcf7, 3 h. The procedure, abridged: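 Adherent cells seeded overnight, then exposed to 5 μM FITC-labelled peptide or DMSO in FBS-free medium, 3 h, 37 °C. After PBS washes (three), about 10000 cells per sample analysed by flow cytometry; mean cellular fluorescence intensity calculated. More than two independent experiments, SEM.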

Data set [4] is described as follows: Drug uptake in human MCF7 cells at 5 uM after 3 hrs in presence of 10 nM E2 by DAPI-staining based confocal laser scanning microscopic analysis. The note with it: mcf7, 3 h.
Data set [5] is described as follows: Drug uptake in human MCF7 cell nucleus at 5 uM after 3 hrs in presence of 10 nM E2 by DAPI-staining based confocal laser scanning microscopic analysis.
The target of data set [6] is Estrogen receptor beta (Homo sapiens, UniProt Q92731). The data set is described as follows: Binding affinity to recombinant human GFP-fused ERbeta LBD (259 to 498 residues) expressed in Escherichia coli BL21(DE3) after 40 mins in presence of 17beta-estradiol by fluorescence polarization assay. The procedure, abridged: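 FITC-labelled peptide at 10 nM final, titrated with increasing purified LBD (ERβ LBD carrying C334S, C369S, C481S) in 20 mM Tris-HCl pH 8.0, 150 mM NaCl, 5% glycerol, 1 mM TCEP with 10 μM 17β-estradiol. Incubated 40 min in the dark, polarization read at 298 K (ex 480/em 535 nm). KD from nonlinear regression of polarization versus protein concentration.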
Chain of Estrogen receptor beta (Q92731 whole entry, the tested form may be a part): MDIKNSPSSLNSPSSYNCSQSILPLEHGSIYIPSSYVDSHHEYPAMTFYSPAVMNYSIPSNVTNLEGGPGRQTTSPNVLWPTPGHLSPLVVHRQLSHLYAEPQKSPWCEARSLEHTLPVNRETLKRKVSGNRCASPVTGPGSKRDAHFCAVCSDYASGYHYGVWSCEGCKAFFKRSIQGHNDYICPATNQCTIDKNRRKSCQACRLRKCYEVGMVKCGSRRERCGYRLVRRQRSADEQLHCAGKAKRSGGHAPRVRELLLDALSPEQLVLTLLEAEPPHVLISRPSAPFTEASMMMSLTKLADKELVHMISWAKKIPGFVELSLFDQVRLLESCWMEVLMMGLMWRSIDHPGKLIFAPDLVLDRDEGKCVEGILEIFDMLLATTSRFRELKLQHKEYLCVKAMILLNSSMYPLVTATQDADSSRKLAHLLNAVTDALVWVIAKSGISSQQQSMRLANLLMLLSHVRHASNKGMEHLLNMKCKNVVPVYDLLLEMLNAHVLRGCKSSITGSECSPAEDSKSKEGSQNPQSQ

The target in data set [7] is T3, Estrogen receptor (Homo sapiens, UniProt P03372).
T3 sequence (P03372 whole entry): T1 sequence (whole entry)
The data set is described as follows: Binding affinity to recombinant human GFP-fused ERalpha LBD (301 to 553 residues) expressed in Escherichia coli BL21(DE3) after 40 mins in presence of 17beta-estradiol by fluorescence polarization assay.

The species entered for data set [8] is Homo sapiens. The experiment in a line: Selectivity ratio of Kd for recombinant human GST-tagged PGR LBD ([…] residues) to Kd for recombinant human ERalpha LBD (301 to 553 residues). The procedure, abridged: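 Ratio of KD values, each from fluorescence polarization of 10 nM FITC-peptide titrated with the respective LBD after 40 min in the dark at 298 K, with the matching ligand in buffer (10 μM 17β-estradiol, progesterone or vitamin D3).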

Calls of active or inactive are those of the source. The rule behind the calls is not given here.

In the case of `CC[C@H](C)[C@@H]1NC(=O)C[C@H](NC(=O)[C@H](CCCNC(=N)N)NC(=O)CCNC(=S)Nc2ccc3c(c2)C(=O)OC32c3ccc(O)cc3Oc3cc(O)ccc32)C(=O)NCC(C(=O)N[C@@H](CCCNC(=N)N)C(=O)NC(CC(C)(C)C)C(=O)NC(CC(C)(C)C)C(=O)N[C@@H](CCC(N)=O)C(N)=O)NC(=O)C(CC(C)(C)C)NC1=O` (stereo partly drawn), the outcome in data set [1] was inactive. Also, the Kd in data set [2] was greater than 2000 nM; in data set [6], 297 nM; in data set [7], 67 nM. Further, the Drug uptake result in data set [3], in data set [4] and in data set [5] was “Active” in each case. Also, the Selectivity ratio in data set [8] was 3.7.

The record behind these values is ChEMBL document CHEMBL4017549, “Structural Basis of Inhibition of ERα-Coactivator Interaction by High-Affinity N-Terminus Isoaspartic Acid Tethered Helical Peptides” (J Med Chem, 2017).
